From ChEMBL document CHEMBL1139534, “Inhibition of herpes simplex virus thymidine kinases by 2-phenylamino-6-oxopurines and related compounds: structure-activity relationships and antiherpetic activity in vivo” (J Med Chem, 2005)
pIC50, pKi: −log10 of the molar value.

Legend:
Mus musculus [1] = assay: Effect on HSV-1 encephalitis in mice following intraperitoneal dosage at 100 mg/kg; expressed as number of survivors/10; assay type: functional
Method in brief: (§1)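 Female BALB/c mice, 6 weeks old, groups of 10, anesthetized with ketamine/xylazine. Corneas lightly scratched, then 10⁶ PFU per eye applied in culture medium (HSV-1 McKrae or HSV-2 G, Vero-grown). Compound given ip as corn-oil suspension, 0.1 mL, twice daily for 5 days; vehicle controls. Mice alive at 30 days counted survivors; day of death recorded for the rest.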

Mus musculus [2] = assay: Effect on HSV-1 encephalitis in mice following intraperitoneal dosage at 200 mg/kg; expressed as number of survivors/10; assay type: functional; method in brief: as §1
Mus musculus [3] = assay: Effect on HSV-1 encephalitis in mice following intraperitoneal dosage at 400 mg/kg; expressed as number of survivors/10; assay type: functional; method in brief: as §1
Mus musculus [4] = assay: Effect on HSV-2 encephalitis in mice following intraperitoneal dosage at 100 mg/kg; expressed as number of survivors/10; assay type: functional; method in brief: as §1
Mus musculus [5] = assay: Effect on HSV-2 encephalitis in mice following intraperitoneal dosage at 200 mg/kg; expressed as number of survivors/10; assay type: functional; method in brief: as §1
Mus musculus [6] = assay: Effect on HSV-2 encephalitis in mice following intraperitoneal dosage at 400 mg/kg; expressed as number of survivors/10; assay type: functional; method in brief: as §1
Mus musculus [7] = assay: Effect on ocular HSV-2 reactivation in mice following intraperitoneal dosage at 200 mg/kg; expressed as HSV-2 positive cultures/15 mice; assay type: functional, Eye
Method in brief: (§2)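 Female BALB/c mice, 6 weeks old, ocularly infected with HSV-2 strain G (Vero-grown) to establish trigeminal latency. Groups of 15 received a single ip dose as a corn oil suspension, with a corn oil-only group. Thirty minutes later they were immersed in 43 °C water for 10 min as hyperthermic stress. Eyes were swabbed after 24 h for infectious virus, and virus-positive cultures were counted per group.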

Mus musculus [8] = assay: Effect on HSV-1 encephalitis in mice following intraperitoneal dosage at 100 mg/kg; expressed as mean day of death; assay type: functional; method in brief: as §1
Mus musculus [9] = assay: Effect on HSV-1 encephalitis in mice following intraperitoneal dosage at 200 mg/kg; expressed as mean day of death; assay type: functional; method in brief: as §1
Mus musculus [10] = assay: Effect on HSV-1 encephalitis in mice following intraperitoneal dosage at 400 mg/kg; expressed as mean day of death; assay type: functional; method in brief: as §1
Mus musculus [11] = assay: Effect on HSV-2 encephalitis in mice following intraperitoneal dosage at 100 mg/kg; expressed as mean day of death; assay type: functional; method in brief: as §1
Mus musculus [12] = assay: Effect on HSV-2 encephalitis in mice following intraperitoneal dosage at 200 mg/kg; expressed as mean day of death; assay type: functional; method in brief: as §1
Thymidine kinase [13] = target: T1, Thymidine kinase (Human herpesvirus 1 (strain SC16) (HHV-1) (Human herpes simplex virus1), UniProt P06479); assay: Inhibitory concentration against herpes simplex virus type 1 thymidine kinase
T1 sequence (P06479 whole entry): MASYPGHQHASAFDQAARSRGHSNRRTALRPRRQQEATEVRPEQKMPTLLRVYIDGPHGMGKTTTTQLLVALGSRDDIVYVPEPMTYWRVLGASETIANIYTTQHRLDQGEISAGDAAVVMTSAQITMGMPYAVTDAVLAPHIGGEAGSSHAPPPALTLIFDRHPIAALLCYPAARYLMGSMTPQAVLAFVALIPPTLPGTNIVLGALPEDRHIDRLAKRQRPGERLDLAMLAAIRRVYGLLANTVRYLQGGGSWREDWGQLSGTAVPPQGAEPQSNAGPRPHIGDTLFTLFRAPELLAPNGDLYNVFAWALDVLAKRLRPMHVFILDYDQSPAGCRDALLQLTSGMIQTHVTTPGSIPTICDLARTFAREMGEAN

Thymidine kinase [14] = target: T2, Thymidine kinase (Human herpesvirus 2, UniProt Q6L709); assay: Inhibitory concentration against herpes simplex virus type 2 thymidine kinase; set-up: species or system Human alphaherpesvirus 2
T2 sequence (Q6L709 whole entry): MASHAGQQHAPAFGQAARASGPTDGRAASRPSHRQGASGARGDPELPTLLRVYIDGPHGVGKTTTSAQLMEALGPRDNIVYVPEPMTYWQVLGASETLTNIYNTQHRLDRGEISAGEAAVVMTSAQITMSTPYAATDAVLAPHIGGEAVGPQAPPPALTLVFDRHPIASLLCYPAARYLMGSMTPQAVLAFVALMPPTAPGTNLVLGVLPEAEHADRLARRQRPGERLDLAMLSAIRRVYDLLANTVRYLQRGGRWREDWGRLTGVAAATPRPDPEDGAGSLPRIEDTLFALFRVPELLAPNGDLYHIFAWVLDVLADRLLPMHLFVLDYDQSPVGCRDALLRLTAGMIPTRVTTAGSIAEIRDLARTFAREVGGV
Method in brief: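 Recombinant His-tagged HSV-2 TK expressed in E. coli, Ni-NTA purified. Products captured on DEAE paper and counted by scintillation. Inhibitor diluted from DMSO stocks, at least five concentrations in duplicate; IC50 is the concentration halving activity.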

Mus musculus [15] = assay: Effect ocular HSV-2 reactivation in mice following intraperitoneal dosage at 200 mg/kg; expressed as HSV-2 positive cultures/15 mice; assay type: functional, Eye; method in brief: as §2
Thymidine kinase [16] = target: T1, Thymidine kinase; assay: Binding affinity for herpes simplex virus type 1 thymidine kinase
Thymidine kinase [17] = target: T2, Thymidine kinase; assay: Binding affinity for herpes simplex virus type 2 thymidine kinase; set-up: species or system Human alphaherpesvirus 2
Method in brief: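 His-tagged recombinant HSV-2 TK, expressed in E. coli DH5α and purified on Ni-NTA. Incubated 15 min at 37 °C in 30 mM HEPES-K+ pH 7.5, 6 mM MgCl2, 6 mM ATP, 0.5 mM DTT, with several [3H-methyl]TdR concentrations and inhibitor diluted from DMSO stocks. Phosphorylated product retained on DEAE paper disks and counted by scintillation. Ki taken from double-reciprocal (Lineweaver-Burk) plots.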

Mus musculus [18] = assay: Effect on HSV-2 encephalitis in mice following intraperitoneal dosage at 400 mg/kg; expressed as mean day of death; assay type: functional; method in brief: as §1

SMILES	pIC50 (Thymidine kinase [13])	pIC50 (Thymidine kinase [14])	further results
O=c1[nH]c(Nc2ccccc2)nc2c1ncn2CCCCO	–	–	Activity (Mus musculus [1]): 3; Activity (Mus musculus [2]): 6; Activity (Mus musculus [3]): 9; Activity (Mus musculus [4]): 4; Activity (Mus musculus [5]): 9; Activity (Mus musculus [6]): 10; Activity (Mus musculus [7]): 4; Activity (Mus musculus [8]): 9.5; Activity (Mus musculus [9]): 11.8; Activity (Mus musculus [10]): 11; Activity (Mus musculus [11]): 15.7; Activity (Mus musculus [12]): 18
Oc1nc(Nc2ccccc2)nc2c1ncn2CCCCN1CCCC1CN1CCCCC1 (stereo not given)	6.00	6.89	–
CN(C)CCCCn1cnc2c(O)nc(Nc3ccccc3)nc21	5.44	6.21	–
COC1CCN(CCCCn2cnc3c(O)nc(Nc4ccccc4)nc32)CC1	5.64	6.85	–
CC1CN(CCCCn2cnc3c(O)nc(Nc4ccccc4)nc32)CC(C)N1 (stereo not given)	5.15	6.10	–
Oc1nc(Nc2ccccc2)nc2c1ncn2CCCCN1CCC(O)CC1	5.09	6.15	–
Oc1nc(Nc2ccccc2)nc2c1ncn2CCCCN1CCC(N2CCCCC2)CC1	4.78	6.00	–
OCCC1CCCCN1CCCCn1cnc2c(O)nc(Nc3ccccc3)nc21 (stereo not given)	6.11	7.19	–
Oc1nc(Nc2ccccc2)nc2c1ncn2CCCCN1CCCCC1c1ccccc1 (stereo not given)	6.26	7.05	–
CCN(CC)CCCCn1cnc2c(O)nc(Nc3ccccc3)nc21	5.35	6.64	–
CCN(C)CCCCn1cnc2c(O)nc(Nc3ccccc3)nc21	5.33	6.42	–
Oc1nc(Nc2ccccc2)nc2c1ncn2CCCCN1CCCC(O)C1 (stereo not given)	5.24	6.51	–
Cl.Cl.Oc1nc(Nc2ccccc2)nc2c1ncn2CCCCN1CCCCC1	5.80	6.66	Activity (Mus musculus [4]): 0; Activity (Mus musculus [7]): 11; Activity (Mus musculus [11]): 15.2
OCCCCn1cnc2c(O)nc(Sc3ccccc3)nc21	6.30	5.70	Activity (Mus musculus [15]): 10
O=C(O)CCCn1cnc2c(O)nc(Nc3ccccc3)nc21	6.00	6.15	Activity (Mus musculus [7]): 11
Nc1nc2c(ncn2COCCO)c(=O)[nH]1 [ACYCLOVIR]	–	–	Activity (Mus musculus [1]): 7; Activity (Mus musculus [4]): 6; Activity (Mus musculus [7]): 10; Activity (Mus musculus [8]): 13; Activity (Mus musculus [11]): 17.2

SMILES	pIC50 (Thymidine kinase [13])	pIC50 (Thymidine kinase [14])	further results
Cl.Cl.Oc1nc(Nc2ccccc2)nc2c1ncn2CCCCN1CCCC2CCCCC21 (stereo not given)	6.82	7.89	pKi (Thymidine kinase [16]): 7.52; pKi (Thymidine kinase [17]): 8.30; Activity (Mus musculus [5]): 0; Activity (Mus musculus [7]): 10; Activity (Mus musculus [12]): 15.4
COCCCCn1cnc2c(=O)[nH]c(Nc3ccccc3)nc21	4.92	4.85	–
N#CC1(c2ccccc2)CCN(CCCCn2cnc3c(O)nc(Nc4ccccc4)nc32)CC1	6.39	6.66	–
Oc1nc(Nc2ccccc2)nc2c1ncn2CCCCN1CCC(O)(c2ccc(Cl)c(C(F)(F)F)c2)CC1	5.70	6.70	–
OCCN(CCO)CCCCn1cnc2c(O)nc(Nc3ccccc3)nc21	5.28	6.47	–
OCCCCCn1cnc2c(O)nc(Nc3ccccc3)nc21	4.82	4.27	Activity (Mus musculus [1]): 0; Activity (Mus musculus [4]): 1; Activity (Mus musculus [7]): 8; Activity (Mus musculus [8]): 10.7; Activity (Mus musculus [11]): 11.2
O=C(O)P(=O)(O)O [FOSCARNET]	–	–	Activity (Mus musculus [1]): 1; Activity (Mus musculus [2]): 5; Activity (Mus musculus [3]): 7; Activity (Mus musculus [4]): 0; Activity (Mus musculus [5]): 4; Activity (Mus musculus [6]): 6; Activity (Mus musculus [7]): 7; Activity (Mus musculus [8]): 9.2; Activity (Mus musculus [9]): 10.4; Activity (Mus musculus [10]): 12.3; Activity (Mus musculus [11]): 15.2; Activity (Mus musculus [12]): 17.8; Activity (Mus musculus [18]): 18.5
OCCCn1cnc2c(O)nc(Nc3ccccc3)nc21	5.70	5.82	Activity (Mus musculus [1]): 1; Activity (Mus musculus [4]): 0; Activity (Mus musculus [7]): 9; Activity (Mus musculus [8]): 9.7; Activity (Mus musculus [11]): 10.7
C=CCN(CC=C)CCCCn1cnc2c(O)nc(Nc3ccccc3)nc21	5.68	6.38	–
Nc1nc2c(ncn2CCCCO)c(=O)[nH]1	4.22	3.80	–
COC1CCCN(CCCCn2cnc3c(O)nc(Nc4ccccc4)nc32)C1 (stereo not given)	5.60	6.82	–
Oc1nc(Nc2ccccc2)nc2c1ncn2CCCCN1CCCc2ccccc21	6.46	7.33	–
O=c1[nH]c(Oc2ccccc2)nc2c1ncn2CCCCO	6.12	5.05	–
CN(c1ccccc1)c1nc2c(ncn2CCCCO)c(=O)[nH]1	4.80	4.43	–
O=c1[nH]c(Nc2ccccc2)nc2c1ncn2CCO	5.36	–	–
